Results published in ChEMBL document CHEMBL3232894, “Discovery of AMG 925, a FLT3 and CDK4 dual kinase inhibitor with preferential affinity for the activated state of FLT3” (J Med Chem, 2014).
Calls of active or inactive are those of the source. The calls are words filed in the database; no cut-off is given here.

Legend:
[1] = target: T1, Receptor-type tyrosine-protein kinase FLT3 (Homo sapiens, UniProt P36888); assay: Inhibition of GST-fused human FLT3 cytoplasmic domain (amino acids 564 to 993) using Ulight-JAK1 as substrate after 1 hr by TR-FRET assay
T1 sequence (P36888 whole entry): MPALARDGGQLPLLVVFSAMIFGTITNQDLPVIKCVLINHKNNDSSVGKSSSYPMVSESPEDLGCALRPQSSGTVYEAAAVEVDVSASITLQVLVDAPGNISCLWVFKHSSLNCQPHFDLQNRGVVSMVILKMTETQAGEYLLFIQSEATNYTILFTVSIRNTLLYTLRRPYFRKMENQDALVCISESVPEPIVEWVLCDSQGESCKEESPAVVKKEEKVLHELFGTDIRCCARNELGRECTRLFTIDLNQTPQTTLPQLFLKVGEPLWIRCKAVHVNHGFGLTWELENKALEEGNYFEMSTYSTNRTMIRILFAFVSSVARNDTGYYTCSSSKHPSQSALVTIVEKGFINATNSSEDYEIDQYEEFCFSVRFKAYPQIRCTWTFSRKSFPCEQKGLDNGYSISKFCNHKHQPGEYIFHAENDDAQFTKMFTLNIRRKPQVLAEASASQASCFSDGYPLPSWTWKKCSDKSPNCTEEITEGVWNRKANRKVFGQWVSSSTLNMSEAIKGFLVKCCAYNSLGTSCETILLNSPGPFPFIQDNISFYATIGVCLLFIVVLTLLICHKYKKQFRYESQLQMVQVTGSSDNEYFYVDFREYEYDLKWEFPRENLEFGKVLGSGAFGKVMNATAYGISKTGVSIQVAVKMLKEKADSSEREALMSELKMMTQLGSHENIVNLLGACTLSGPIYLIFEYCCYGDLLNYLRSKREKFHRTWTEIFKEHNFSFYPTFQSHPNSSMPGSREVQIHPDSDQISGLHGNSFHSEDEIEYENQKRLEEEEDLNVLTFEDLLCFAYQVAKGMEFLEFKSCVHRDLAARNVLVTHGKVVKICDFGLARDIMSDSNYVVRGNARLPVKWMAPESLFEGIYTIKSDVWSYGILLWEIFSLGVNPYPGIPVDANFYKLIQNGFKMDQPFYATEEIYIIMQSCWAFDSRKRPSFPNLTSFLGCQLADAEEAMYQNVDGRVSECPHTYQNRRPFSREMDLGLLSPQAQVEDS

Tumour [2] = assay: Decrease in STAT5 phosphorylation at Tyr694 in tumor of CrTac:NCR-Foxn1nu (NCR) nude mouse xenografted with human MOLM13 cells at 50 to 150 mg/kg, po after 3 to 24 hrs; type: functional, organism-based; settings: Neoplasm, MOLM-13
Method in brief: (§1)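 MOLM13 tumor-bearing mice received a single oral dose of 50, 75 or 150 mg/kg. Tumors were harvested at 3, 6 and 24 h, and lysates were assayed for pSTAT5 and pRb. Unbound plasma levels were measured at the same time points. Results are mean ± SEM, n = 3 per group and n = 6 for vehicle.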

[3] = AUC in po dosed CrTac:NCR-Foxn1nu (NCR) nude mouse xenografted with human MOLM13 cells administered qd for 8 days; type: ADME, organism-based, MOLM-13; settings: in vivo
Method in brief: (§2)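 Oral dosing once daily, day 5 to day 13, in NCR nude mice bearing established subcutaneous human MOLM13 AML xenografts, at 25, 50, 75 and 150 mg/kg against a vehicle group. Tumor growth inhibition read on day 14. AUC comes from terminal PK on plasma collected after the final dose.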

Tumour [4] = assay: Decrease in Rb phosphorylation at Ser780 in tumor of CrTac:NCR-Foxn1nu (NCR) nude mouse xenografted with human MOLM13 cells at 50 to 150 mg/kg, po after 3 to 24 hrs; type: functional, organism-based; settings: Neoplasm, MOLM-13; method in brief: as §1
[5] = Oral bioavailability in dog; type: ADME, organism-based, Canis lupus familiaris; settings: in vivo
Method in brief: (§3)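 Intravenous and oral (gavage, solution) PK in rat, dog and cynomolgus monkey. The rat vehicle for both routes was water/acetate/tween at pH 4, 96/3/1 (v/v/v). Dog and monkey iv doses used 40% PG aqueous solution at pH 2, and their oral doses used 20% captisol aqueous solution.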

MOLM-13 [6] = assay: Antiproliferative activity against human MOLM13 cells harboring FLT3 ITD mutant assessed as incorporation of [3H]thymidine into DNA after 72 hrs by beta-plate counting analysis; type: functional, cell-based
[7] = Clearance in iv dosed dog; type: ADME, organism-based, Canis lupus familiaris; settings: in vivo; method in brief: as §3
MOLM-13 [8] = assay: Antitumor activity against human MOLM13 cells xenografted in CrTac:NCR-Foxn1nu (NCR) nude mouse assessed as tumor growth inhibition at 150 mg/kg, po administered qd for 8 days; type: functional; settings: MOLM-13, 192 h, read-out: TGI; method in brief: as §2
U-937 = assay: Induction of apoptosis in human U937 cells harboring wild type FLT3 at 1 uM after 48 hrs by Annexin V/Sytox Green staining based flow cytometry; type: functional
Method in brief: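 MOLM13, sorafenib-resistant MOLM13 and U937 cells were each exposed to compound at 1 μM for 48 h. Cells were then stained with Annexin V/Sytox Green and analysed by flow cytometry. Readout is apoptotic cells as a percentage of all cells analysed.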

[9] = Volume of distribution at steady state in iv dosed dog; type: ADME, organism-based, Canis lupus familiaris; settings: in vivo, read-out: Vdss; method in brief: as §3
[10] = target: Receptor-type tyrosine-protein kinase FLT3 (Homo sapiens, UniProt P36888, N841I); assay: Binding affinity to FLT3 N841I mutant (unknown origin)
[11] = target: Cyclin-dependent kinase 4 (Homo sapiens, UniProt P11802); assay: Inhibition of CDK4 in human COLO205 cells assessed as inhibition of Rb phosphorylation at Ser780 after 24 hrs
Mus musculus [12] = assay: Toxicity in CrTac:NCR-Foxn1nu (NCR) nude mouse xenografted with human MOLM13 cells assessed as body weight loss at 25 to 150 mg/kg, po administered qd for 8 days; type: organism-based, MOLM-13; design: dose 25-150 mg/kg, route oral; settings: in vivo, 192 h
Method in brief: (§4)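 Body weight tracked throughout the 8-day once-daily oral study in NCR nude mice carrying MOLM13 xenografts. Doses were 25, 50, 75 and 150 mg/kg, with a vehicle control.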

[13] = target: Receptor-type tyrosine-protein kinase FLT3 (Homo sapiens, UniProt P36888, ITD); assay: Inhibition of FLT3 ITD mutant in human MOLM13 cells assessed as inhibition of STAT5 phosphorylation at Tyr694 after 24 hrs; type: cell-based, MOLM-13
[14] = Elimination half-life in iv dosed rat; type: ADME, organism-based; settings: in vivo, read-out: beta t1/2 (converted); method in brief: as §3
MOLM-13 [15] = assay: cells; settings: Homo sapiens
MOLM-13 [16] = assay: Antiproliferative activity against human MOLM13 cells harboring FLT3 ITD mutant assessed as incorporation of [3H]thymidine into DNA after […] by beta-plate counting analysis; type: functional, cell-based
[17] = Clearance in iv dosed cynomolgus monkey; type: ADME, organism-based, Macaca fascicularis; settings: in vivo; method in brief: as §3
COLO 205 = assay: Antiproliferative activity against Rb-positive human COLO205 cells assessed as incorporation of [14C]thymidine into DNA after 72 hrs by beta-plate counting analysis
Mus musculus [18] = assay: Toxicity in po dosed CrTac:NCR-Foxn1nu (NCR) nude mouse xenografted with human MOLM13 cells administered qd for 8 days; type: organism-based, MOLM-13; settings: in vivo, 192 h; method in brief: as §4
[19] = Elimination half-life in iv dosed cynomolgus monkey; type: ADME, organism-based, Macaca fascicularis; settings: in vivo, read-out: beta t1/2 (converted); method in brief: as §3

Sequence of Cyclin-dependent kinase 4 (P11802 whole entry): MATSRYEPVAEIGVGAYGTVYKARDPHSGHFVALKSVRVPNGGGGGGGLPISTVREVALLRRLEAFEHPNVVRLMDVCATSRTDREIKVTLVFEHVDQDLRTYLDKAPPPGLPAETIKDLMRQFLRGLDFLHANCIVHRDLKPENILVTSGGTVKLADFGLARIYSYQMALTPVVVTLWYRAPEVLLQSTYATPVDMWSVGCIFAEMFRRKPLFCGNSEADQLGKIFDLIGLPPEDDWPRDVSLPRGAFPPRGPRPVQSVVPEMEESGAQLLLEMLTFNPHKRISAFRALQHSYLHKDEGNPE

**Q.** With `C[C@H]1CC[C@H](n2c3cnccc3c3cnc(Nc4ccc5c(n4)CCN(C(=O)CO)C5)nc32)CC1` as the compound, how does the IC50 [1] read?
**A.** 1 nM

**Q.** And the inhibition (Tumour [2])?
**A.** Active

**Q.** What about the AUC at 192 h [3] of the same compound?
**A.** 28 µM·h

**Q.** What about the inhibition (Tumour [4]) of the same compound?
**A.** Active

**Q.** What about the bioavailability [5] of the same compound?
**A.** 100%

**Q.** What about the IC50 (MOLM-13 [6]) of the same compound?
**A.** 19 nM

**Q.** What about the clearance [7] of the same compound?
**A.** 23.5 mL/min/kg

**Q.** And the inhibition in vivo at 150 mg/kg (MOLM-13 [8])?
**A.** 100%

**Q.** And the Activity (U-937)?
**A.** 23.68%

**Q.** And the Vd [9]?
**A.** 2.6 L/kg

**Q.** What about the Kd [10] of the same compound?
**A.** 4 nM

**Q.** What about the IC50 [11] of the same compound?
**A.** 23 nM

**Q.** And the Activity (Mus musculus [12])?
**A.** 10%

**Q.** What about the IC50 [13] of the same compound?
**A.** 5 nM

**Q.** What about the half-life [14] of the same compound?
**A.** 5.5 h

**Q.** And the IC50 (MOLM-13 [15])?
**A.** 23 nM

**Q.** And the IC50 (MOLM-13 [16])?
**A.** 28 nM

**Q.** And the clearance [17]?
**A.** 23.7 mL/min/kg

**Q.** And the IC50 (COLO 205)?
**A.** 55 nM

**Q.** And the Activity (Mus musculus [18])?
**A.** Non-toxic

**Q.** What about the half-life [19] of the same compound?
**A.** 6.6 h
